Measured values taken from ChEMBL document CHEMBL5360615, “Pharmacological and Physicochemical Properties Optimization for Dual-Target Dopamine D3 (D3R) and μ-Opioid (MOR) Receptor Ligands as Potentially Safer Analgesics” (J Med Chem, 2023).
The source made the active and inactive calls. No cut-off for these calls is given here.

Tests used:
Mu-type opioid receptor [1] = biological target: Mu-type opioid receptor (Homo sapiens, UniProt P35372); assay: Displacement of [3H]-DAMGO from human MOR receptor expressed in HEK293T cell membrane assessed as inhibition constant incubated for 60 mins by MicroBeta scintillation counting method; type: cell membranes
Mu-type opioid receptor (Homo sapiens, UniProt P35372), sequence (P35372 whole entry): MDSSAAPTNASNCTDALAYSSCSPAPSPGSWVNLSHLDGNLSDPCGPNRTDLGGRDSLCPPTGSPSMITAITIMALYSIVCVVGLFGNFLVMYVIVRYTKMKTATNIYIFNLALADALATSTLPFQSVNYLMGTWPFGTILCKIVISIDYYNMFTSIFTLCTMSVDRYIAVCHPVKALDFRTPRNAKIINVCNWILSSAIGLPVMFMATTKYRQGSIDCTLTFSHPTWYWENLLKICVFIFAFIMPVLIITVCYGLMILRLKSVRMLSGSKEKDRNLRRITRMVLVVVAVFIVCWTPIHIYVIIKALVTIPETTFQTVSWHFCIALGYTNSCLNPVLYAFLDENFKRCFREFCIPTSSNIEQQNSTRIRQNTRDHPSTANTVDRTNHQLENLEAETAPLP
In short: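 HEK293 cells stably expressing human MOR, grown in DMEM with 10% FBS and hygromycin B; membranes prepared from confluent cells. Binding buffer 50 mM Tris, 5 mM MgCl2, pH 7.4. Nonspecific binding with 10 μM naloxone. 60 min at RT, then GF/C filtration.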

Mu-type opioid receptor [2] = biological target: Mu-type opioid receptor (Mus musculus, UniProt P42866); assay: (§1) Partial agonist activity at SNAP-tagged mouse MOR transfected in HEK293T cells coexpressing wild type Galpha-i2, venus-tagged Gbeta-1 (156 to 239 residues), venus-tagged Ggamma2 (1 to 155 residues) and Rluc8 fused masGRK3ct assessed as Galpha-i2 activation using coelenterazine as substrate incubated for 40 mins by BRET based GPA assay; type: functional, cell-based
Mu-type opioid receptor (Mus musculus, UniProt P42866), sequence (P42866 whole entry, the tested form may be a part): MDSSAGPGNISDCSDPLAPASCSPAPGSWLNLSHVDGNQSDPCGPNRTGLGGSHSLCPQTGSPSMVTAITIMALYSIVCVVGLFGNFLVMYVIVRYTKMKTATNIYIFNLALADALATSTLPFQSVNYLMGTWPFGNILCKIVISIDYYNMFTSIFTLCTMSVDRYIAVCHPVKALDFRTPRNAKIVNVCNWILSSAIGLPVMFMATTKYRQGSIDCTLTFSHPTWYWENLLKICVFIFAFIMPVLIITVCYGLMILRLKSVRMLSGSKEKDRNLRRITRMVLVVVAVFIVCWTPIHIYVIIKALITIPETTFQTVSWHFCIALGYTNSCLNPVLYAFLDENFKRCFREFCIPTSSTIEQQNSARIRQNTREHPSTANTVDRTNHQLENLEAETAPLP
In short: (§2)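 HEK293T cells transiently transfected with BRET sensors (DNA:PEI 1:6), plated into poly-D-lysine plates and assayed 48 h post-transfection. Cells washed and held in D-PBS 30 min at 37 °C. Coelenterazine h 5 μM final; ligands 10 μM to 0.01 nM. At least three independent experiments in duplicate.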

D(3) dopamine receptor [3] = biological target: T1, D(3) dopamine receptor (Homo sapiens, UniProt P35462); assay: Displacement of [3H]N-methylspiperone from human D3R receptor expressed in HEK293T cell membrane assessed as inhibition constant incubated for 60 mins by MicroBeta scintillation counting method; type: cell membranes
T1 sequence (P35462 whole entry): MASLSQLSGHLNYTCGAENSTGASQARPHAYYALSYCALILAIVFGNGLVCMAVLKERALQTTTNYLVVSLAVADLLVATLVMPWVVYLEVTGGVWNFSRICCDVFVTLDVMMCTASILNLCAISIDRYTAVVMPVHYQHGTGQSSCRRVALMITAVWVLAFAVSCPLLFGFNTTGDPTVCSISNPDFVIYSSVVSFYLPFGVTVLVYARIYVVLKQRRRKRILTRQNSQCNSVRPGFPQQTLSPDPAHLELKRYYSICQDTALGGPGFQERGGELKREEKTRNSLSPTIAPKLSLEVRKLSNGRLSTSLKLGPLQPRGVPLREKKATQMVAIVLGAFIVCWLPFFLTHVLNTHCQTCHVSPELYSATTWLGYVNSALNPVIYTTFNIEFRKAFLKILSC

D(2) dopamine receptor = D(2) dopamine receptor (Homo sapiens, UniProt P14416); assay: Displacement of [3H]N-methylspiperone from human D2L receptor expressed in HEK293T cell membrane assessed as inhibition constant incubated for 60 mins by MicroBeta scintillation counting method; type: cell membranes
D(2) dopamine receptor, sequence (P14416 whole entry, the tested form may be a part): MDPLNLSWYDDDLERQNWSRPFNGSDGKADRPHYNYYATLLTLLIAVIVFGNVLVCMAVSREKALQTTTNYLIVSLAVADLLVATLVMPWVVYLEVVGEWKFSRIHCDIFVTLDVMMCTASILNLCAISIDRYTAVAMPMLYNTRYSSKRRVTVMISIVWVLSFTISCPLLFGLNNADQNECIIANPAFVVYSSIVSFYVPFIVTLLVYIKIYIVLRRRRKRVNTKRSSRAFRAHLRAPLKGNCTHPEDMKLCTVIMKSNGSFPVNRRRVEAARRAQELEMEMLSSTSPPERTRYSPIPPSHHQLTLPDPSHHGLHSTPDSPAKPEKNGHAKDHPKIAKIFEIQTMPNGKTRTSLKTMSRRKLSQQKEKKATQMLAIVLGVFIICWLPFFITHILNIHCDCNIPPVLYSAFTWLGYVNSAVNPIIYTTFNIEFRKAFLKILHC

[4] = biological target: Mu-type opioid receptor (Mus musculus) (UniProt P42866); assay: Partial agonist activity at Rluc8 fused mouse MOR transfected in HEK293T cells assessed as Nb33 recruitment at 10 uM using coelenterazine as substrate incubated for 40 mins by BRET assay relative to control; type: functional, cell-based; in short: as §2
Mu-type opioid receptor (Mus musculus), sequence (P42866 whole entry, the tested form may be a part): as the sequence (P42866 whole entry, the tested form may be a part) above

[5] = biological target: Mu-type opioid receptor (Mus musculus) (UniProt P42866); assay: as §1, with “activation at 10 uM” for “activation”, “assay relative to control” for “assay”; type: functional, cell-based; in short: as §2
[6] = biological target: Mu-type opioid receptor (Mus musculus) (UniProt P42866); assay: Partial agonist activity at Rluc8 fused mouse MOR transfected in HEK293T cells coexpressing wild type GRK2 assessed as arrestin-3 recruitment at 10 uM using coelenterazine as substrate incubated for 40 mins by BRET assay relative to control; type: functional, cell-based
In short: (§3)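 HEK293T cells transiently transfected with BRET sensors (DNA:PEI 1:6), plated into poly-D-lysine plates and assayed 48 h post-transfection. Cells washed and held in D-PBS 30 min at 37 °C. Coelenterazine h 5 μM final; ligands 10 μM to 0.01 nM. […] At least three independent experiments in duplicate.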

D(3) dopamine receptor [7] = biological target: T1, D(3) dopamine receptor; assay: as §1, with “Antagonist” for “Partial agonist”, “human D3R receptor” for “mouse MOR”, “Galpha-oA,” for “Galpha-i2,”, “Galpha-oA” for “Galpha-i2”, “mins in presence of quinpirole” for “mins”; type: functional, cell-based
[8] = biological target: Mu-type opioid receptor (Mus musculus) (UniProt P42866); assay: Partial agonist activity at Rluc8 fused mouse MOR transfected in HEK293T cells assessed as Nb33 recruitment using coelenterazine as substrate incubated for 40 mins by BRET assay; type: functional, cell-based; in short: as §2
[9] = biological target: Mu-type opioid receptor (Mus musculus) (UniProt P42866); assay: Partial agonist activity at Rluc8 fused mouse MOR transfected in HEK293T cells coexpressing wild type GRK2 assessed as arrestin-3 recruitment using coelenterazine as substrate incubated for 40 mins by BRET assay; type: functional, cell-based; in short: as §2
[10] = biological target: Mu-type opioid receptor (Mus musculus) (UniProt P42866); assay: as §1; type: functional, cell-based; in short: as §2
[11] = biological target: Mu-type opioid receptor (Mus musculus) (UniProt P42866); assay: Agonist activity at Rluc8 fused mouse MOR transfected in HEK293T cells coexpressing wild type GRK2 assessed as arrestin-3 recruitment at 10 uM using coelenterazine as substrate incubated for 40 mins by BRET assay relative to control; type: functional, cell-based; conditions: filed as agonist; in short: as §3
[12] = biological target: Mu-type opioid receptor (Mus musculus) (UniProt P42866); assay: Agonist activity at Rluc8 fused mouse MOR transfected in HEK293T cells assessed as Nb33 recruitment at 10 uM using coelenterazine as substrate incubated for 40 mins by BRET assay relative to control; type: functional, cell-based; conditions: filed as agonist; in short: as §3

Row | SMILES | Ki (Mu-type opioid receptor [1]) [nM] | Ki (D(2) dopamine receptor) [nM] | further results
1 | CN(C)C(=O)C(CCN1C[C@H](O)C[C@H]1C(=O)NCCCCN1CCN(c2cccc(Cl)c2Cl)CC1)(c1ccccc1)c1ccccc1 | 564 | – | EC50 (Mu-type opioid receptor [2]): 1810 nM
2 | CCC1(CC)CC(OCCCNCc2cccc(Cl)c2Cl)(c2ccccn2)CCO1 (stereo unspecified) | 540 | 13400 | Ki (D(3) dopamine receptor [3]): 1180 nM
3 | CN(C)C(=O)C(CCN[C@@H]1C[C@H]1c1ccc(Cl)cc1)(c1ccccc1)c1ccccc1 (relative stereo) | 12.3 | – | –
4 | COc1ccsc1CNCC[C@@]1(c2ccccn2)CCOC2(CCCC2)C1 [OLICERIDINE] | – | 83200 | Emax [4]: 31.4%; Ki (D(3) dopamine receptor [3]): 6860 nM; Emax [5]: 93.2%; Emax [6]: 49.1%
5 | COc1ccccc1[C@@H]1C[C@H]1NCCC(C(=O)N(C)C)(c1ccccc1)c1ccccc1 (relative stereo) | 55.2 | – | –
6 | Clc1ccc([C@@H]2C[C@H]2NCCC2(c3ccccn3)CCOCC2)cc1 (relative stereo) | 1580 | – | –
7 | Clc1cccc(N2CCN(CCCCNCCC3(c4ccccn4)CCOCC3)CC2)c1Cl | 1460 | – | –
8 | FC(F)(F)c1cccc(N2CCN(CCCOC3(c4ccccn4)CCOCC3)CC2)n1 | 2070 | – | –
9 | COc1ccc([C@@H]2C[C@H]2NCCC(C(=O)N(C)C)(c2ccccc2)c2ccccc2)cc1 (relative stereo) | 81.8 | – | –
10 | CCC1(CC)CC(OCCCN2CCN(c3cccc(C(F)(F)F)n3)CC2)(c2ccccn2)CCO1 (stereo unspecified) | 745 | 1240 | –
11 | CN(C)C(=O)C(CCN1CCN(c2cccc(C(F)(F)F)n2)CC1)(c1ccccc1)c1ccccc1 | 1.23 | – | –
12 | CN(C)C(=O)C(CCN1CCN(c2nsc3ccccc23)CC1)(c1ccccc1)c1ccccc1 | 0.364 | 465 | –
13 | CN(C)C(=O)C(CCN1C[C@H](F)C[C@H]1C(=O)NCCCCN1CCN(c2nsc3ccccc23)CC1)(c1ccccc1)c1ccccc1 | 146 | 322 | Emax [4]: inactive; Ki (D(3) dopamine receptor [3]): 53 nM; EC50 (D(3) dopamine receptor [7]): 90.9 nM; IC50 (D(3) dopamine receptor [7]): 91.2 nM; Activity [5]: inactive; Activity [8]: inactive; Activity [9]: inactive; Activity [6]: inactive; Activity [10]: inactive
14 | C[C@@H](NC(=O)[C@@H](N)Cc1ccc(O)cc1)C(=O)NCC(=O)N(C)[C@@H](Cc1ccccc1)C(=O)NCCO | – | – | Emax [11]: 98.7%; Emax [12]: 98.5%
15 | CCc1cc(Cl)c(OC)c(N2CCN(CCCCc3cn(CCC(C(=O)N(C)C)(c4ccccc4)c4ccccc4)nn3)CC2)c1 | 2120 | – | –
16 | CN(C)C(=O)C(CCN(CCO)[C@@H]1C[C@H]1c1ccc(Cl)cc1)(c1ccccc1)c1ccccc1 (relative stereo) | 26.9 | 7330 | –
17 | FC(F)(F)c1cccc(N2CCN(CCC3(c4ccccn4)CCOC4(CCCC4)C3)CC2)n1 (stereo unspecified) | 166 | 5430 | Ki (D(3) dopamine receptor [3]): 734 nM
18 | Clc1cccc(N2CCN(CCCOC3(c4ccccn4)CCOCC3)CC2)c1Cl | 1750 | – | –
